Laboratory results reported in PubChem BioAssay AID623982 (Broad Institute, 2012).
“And” between values parts separate entries of the source, which are not always exact repeats. Equal entries are not always repeated. The source made the active and inactive calls.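 How the source made its calls: active means compounds cutting fungal growth signal with fitted half-effect dose at most twice the top valid dose; inconclusive means flat curve at 30 to 70% inhibition, or poor fit; inactive means the rest.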

Test system: not listed separately
Experiment: growth inhibition of highly fluconazole-resistant C. albicans, dose response, CaCi-17 strain, retest, dry powder, set 3 (AID 623982)
Conditions: C. albicans CaCi-17 growth, Alamar Blue fluorescence, 48 h; at 3 µM (top of the series)
Summary of the method: (§1)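 Medium – buffered RPMI · Read-out – growth inhibition indicated by fluorescence signal loss · Benchmarks – amphotericin B at 10 µM as positive control · Times – 48 h exposure, 37 °C, humidified, static · Technique – Alamar Blue fluorescence, 2 h dye incubation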

Compound	activity change, negative = inhibition
CCOC(=O)N1C(=O)C2(CCCCC2)N(c2ccccc2)C1=S	104% (inactive)
C/C=C/[C@@H]1[C@H]2C[C@@H](C)CC[C@@H]2C(C)=C[C@H]1C(=O)c1c(O)c(-c2ccc(O)cc2)c[nH]c1=O	54.1% (inactive)
CCOC(=O)N1C(=O)C2(CCCCC2)N(c2ccc(C)cc2)C1=S	100% (inactive) and 85.9% (inactive)
CCOC(=O)N1C(=O)C2(CCCCC2)N(c2cccc(C)c2)C1=S	70.9% (inactive)

Test system: C. albicans CaCi-17 growth, Alamar Blue fluorescence, 48 h
Experiment: as above
Conditions: not given
Summary of the method: as §1

Compound	AC50
CC1/C=C/C=C\C=C\C=C\C=C\C=C\C=C\C(O[C@H]2OC(C)C(O)C(N)C2O)CC2OC(O)(CC(O)CC(O)C(O)CCC(O)CC(O)CC(=O)OC(C)C(C)C1O)CC(O)C2C(=O)O (stereo partly specified)	83.8 nM
CCOC(=O)N1C(=O)C2(CCCCC2)N(c2ccc(F)cc2)C1=S	783 nM
